The source made the active and inactive calls. The rule behind the calls is not given here.
Assays:
[1] = Ratio of drug uptake in Sprague-Dawley rat lung to plasma at 1 umol/kg, it administered as micronized powder measured up to 8 hrs post dose by electrospray LC-MS analysis; format: ADME; details: other tissue, inhaled_or_intranasal
[2] = target: Dual specificity calcium/calmodulin-dependent 3',5'-cyclic nucleotide phosphodiesterase 1A (Homo sapiens, UniProt P54750); test: Inhibition of human recombinant PDE1A expressed insect sf9 cells by radiometric assay
Procedure, shortened: (§1)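 Human recombinant PDEs expressed in Sf9 cells, except PDE6 purified from bovine retina. Radiometric two-step method, modified from Thompson and Appleman. Five concentrations in duplicate, starting at 30 μM with 1:10 serial dilution, 1% final DMSO.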

Rattus norvegicus [3] = organism: Rattus norvegicus; test: Binding affinity to rat imidazoline I2 receptor
Procedure, shortened: (§2)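 Off-target screening panel of about 400 receptors, enzymes and ion channels, run at 1 μM. Result expressed as % binding.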

[4] = Inhibition of bovine retina PDE6 expressed insect sf9 cells by radiometric assay; set-up: species or system Bos taurus
Rattus norvegicus [5] = test: (§3) Anti-inflammatory activity in OVA-induced airway inflammation Brown Norway rat model assessed inhibition of inflammatory cell infiltration in bronchoalveolar lavage fluid at 1 umol/kg administered intratracheally as powder formulation 2 hrs before aerosolized OVA challenge measured at 24 hrs post aerosolized OVA challenge; format: functional
Procedure, shortened: (§4)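 Male Brown Norway rats sensitized i.p. with OVA (1 mg/rat) plus Al(OH)3 (100 mg/rat) in saline on 3 consecutive days. Challenged 2–3 weeks later with nose-only 1% OVA aerosol for 30 min. Lactose-blended dry powder (10 mg/kg total powder) insufflated intratracheally; dose taken from needle weight difference. BAL with 3 × 4 mL HBSS/EDTA/HEPES at 24 h; total and differential counts by automated counter. ED50 from fitted dose–response curve.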

Rattus norvegicus [6] = test: as §3, with “eosinophils recruitment” for “inflammatory cell infiltration”, “0.1” for “1”; format: functional; details: inhaled or nasal; procedure, shortened: as §4
[7] = Apparent permeability across basolateral to apical side in human Caco2 cells at 10 uM after 2 hrs by LC-MS/MS analysis; format: ADME, cell-based; details: Caco-2
[8] = target: 3',5'-cyclic-AMP phosphodiesterase 4B (Homo sapiens, UniProt Q07343); test: Inhibition of human recombinant PDE4B expressed insect sf9 cells by radiometric assay; procedure, shortened: as §1
[9] = Half life in Sprague-Dawley rat lung at 1 umol/kg, it administered as micronized powder measured up to 24 hrs post dose by electrospray LC-MS analysis; format: ADME, tissue-based; details: inhaled or intranasal
Procedure, shortened: (§5)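 Sprague-Dawley rats (250−400 g) dosed intratracheally with micronized dry powder blended with coarse lactose, delivered by insufflator under isoflurane anaesthesia. Blood collected in heparinized tubes and spun at 1200g for 15 min. Lung sampled at 0.25, 1, 2, 4, 8, 16 and 24 h, n = 3 per time point.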

Lung = test: AUClast in Sprague-Dawley rat lung at 1 umol/kg, it administered as micronized powder measured up to 24 hrs post dose by electrospray LC-MS analysis; format: ADME, tissue-based; details: in vivo, inhaled_or_intranasal; procedure, shortened: as §5
Cytochrome P450 2C19 = Cytochrome P450 2C19 (Homo sapiens, UniProt P33261); test: Binding affinity to human liver microsomes CYP2C19 at 1 uM; format: ADME; procedure, shortened: as §2
[10] = MRTlast in Sprague-Dawley rat lung at 1 umol/kg, it administered as micronized powder measured up to 24 hrs post dose by electrospray LC-MS analysis; format: ADME, tissue-based; details: inhaled or intranasal; procedure, shortened: as §5
Plasma = test: AUClast in Sprague-Dawley rat plasma at 1 umol/kg, it administered as micronized powder measured up to 24 hrs post dose by electrospray LC-MS analysis; format: ADME, cell-free; details: inhaled_or_intranasal; procedure, shortened: as §5
[11] = Metabolic stability in human plasma assessed as compound remaining at 1 uM measured after 60 mins in presence of NADPH by LC-MS/MS analysis; format: ADME, cell-free; details: read-out: Stability
[12] = Metabolic stability in human lung S9 fraction assessed as compound remaining at 1 uM measured after 60 mins in presence of NADPH by LC-MS/MS analysis; format: ADME; details: read-out: Stability
[13] = target: Dual 3',5'-cyclic-AMP and -GMP phosphodiesterase 11A (Homo sapiens, UniProt Q9HCR9); test: Inhibition of human recombinant PDE11A4 expressed insect sf9 cells by radiometric assay; procedure, shortened: as §1
[14] = Protein binding in human plasma at 5 uM after 5 hrs by LC-MS/MS analysis; format: ADME, cell-free; details: read-out: PPB (converted)
Rattus norvegicus [15] = test: as §3, with “eosinophils recruitment” for “inflammatory cell infiltration”, “fluid” for “fluid at 1 umol/kg”; format: functional; details: for ED50: inhaled or nasal; procedure, shortened: as §4
[16] = target: T1, Sterol O-acyltransferase 1 (Rattus norvegicus) (UniProt O70536); test: Binding affinity to rat hepatic Acyl CoA-cholesterol acyltransferase at 1 uM; procedure, shortened: as §2
T1 sequence (whole entry): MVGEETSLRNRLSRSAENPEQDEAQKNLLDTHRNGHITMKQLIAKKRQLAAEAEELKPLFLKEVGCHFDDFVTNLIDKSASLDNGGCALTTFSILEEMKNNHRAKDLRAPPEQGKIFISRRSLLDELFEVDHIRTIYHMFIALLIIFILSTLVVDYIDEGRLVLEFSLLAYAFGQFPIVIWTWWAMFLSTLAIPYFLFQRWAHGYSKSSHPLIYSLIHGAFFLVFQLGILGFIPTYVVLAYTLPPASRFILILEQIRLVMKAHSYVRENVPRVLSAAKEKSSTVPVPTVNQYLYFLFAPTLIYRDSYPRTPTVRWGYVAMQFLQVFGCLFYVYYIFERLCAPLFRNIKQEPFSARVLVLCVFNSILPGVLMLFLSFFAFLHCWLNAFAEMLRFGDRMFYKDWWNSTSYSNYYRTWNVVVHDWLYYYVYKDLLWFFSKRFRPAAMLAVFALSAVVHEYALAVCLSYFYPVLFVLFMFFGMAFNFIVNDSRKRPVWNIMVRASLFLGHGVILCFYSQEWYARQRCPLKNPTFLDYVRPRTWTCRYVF

[17] = Drug metabolism in human hepatocytes assessed as (S)-1-(3-(dimethylcarbamoyl)phenylsulfonyl)pyrrolidine-2-carboxylic acid metabolite formation at 10 uM after 60 mins by LC-MS/MS analysis; format: ADME, cell-based, Hepatocyte; details: 1 h
Procedure, shortened: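 Pooled mixed-sex cryopreserved human hepatocytes (1 million cells/mL) in Leibovitz L-15 at 37 °C, compound at 10 μM in duplicate. Sampled at 0 and 60 min. Protein-free supernatant evaporated under nitrogen, reconstituted in mobile phase and analysed by LC−MS/MS. Cell-free medium incubation for 60 min as control.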

Chain of 3',5'-cyclic-AMP phosphodiesterase 4B (Q07343 whole entry): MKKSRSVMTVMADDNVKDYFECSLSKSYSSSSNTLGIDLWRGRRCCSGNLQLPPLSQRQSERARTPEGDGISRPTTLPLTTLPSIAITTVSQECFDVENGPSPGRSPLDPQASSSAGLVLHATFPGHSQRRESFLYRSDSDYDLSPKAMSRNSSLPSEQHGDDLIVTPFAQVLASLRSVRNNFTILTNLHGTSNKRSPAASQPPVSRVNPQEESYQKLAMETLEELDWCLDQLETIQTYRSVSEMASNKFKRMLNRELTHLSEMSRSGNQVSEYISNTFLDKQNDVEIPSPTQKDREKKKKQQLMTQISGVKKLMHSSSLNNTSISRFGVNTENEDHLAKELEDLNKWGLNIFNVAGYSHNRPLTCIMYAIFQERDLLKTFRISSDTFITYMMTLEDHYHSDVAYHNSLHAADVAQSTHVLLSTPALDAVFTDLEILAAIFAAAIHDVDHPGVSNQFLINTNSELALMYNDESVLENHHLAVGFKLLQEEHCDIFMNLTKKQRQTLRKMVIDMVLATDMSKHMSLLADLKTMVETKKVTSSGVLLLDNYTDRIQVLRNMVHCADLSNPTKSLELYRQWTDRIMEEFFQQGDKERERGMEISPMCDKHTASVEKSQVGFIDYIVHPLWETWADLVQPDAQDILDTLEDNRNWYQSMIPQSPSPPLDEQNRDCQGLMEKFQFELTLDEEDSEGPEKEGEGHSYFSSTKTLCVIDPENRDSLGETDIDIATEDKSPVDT
Chain of Dual 3',5'-cyclic-AMP and -GMP phosphodiesterase 11A (Q9HCR9 whole entry): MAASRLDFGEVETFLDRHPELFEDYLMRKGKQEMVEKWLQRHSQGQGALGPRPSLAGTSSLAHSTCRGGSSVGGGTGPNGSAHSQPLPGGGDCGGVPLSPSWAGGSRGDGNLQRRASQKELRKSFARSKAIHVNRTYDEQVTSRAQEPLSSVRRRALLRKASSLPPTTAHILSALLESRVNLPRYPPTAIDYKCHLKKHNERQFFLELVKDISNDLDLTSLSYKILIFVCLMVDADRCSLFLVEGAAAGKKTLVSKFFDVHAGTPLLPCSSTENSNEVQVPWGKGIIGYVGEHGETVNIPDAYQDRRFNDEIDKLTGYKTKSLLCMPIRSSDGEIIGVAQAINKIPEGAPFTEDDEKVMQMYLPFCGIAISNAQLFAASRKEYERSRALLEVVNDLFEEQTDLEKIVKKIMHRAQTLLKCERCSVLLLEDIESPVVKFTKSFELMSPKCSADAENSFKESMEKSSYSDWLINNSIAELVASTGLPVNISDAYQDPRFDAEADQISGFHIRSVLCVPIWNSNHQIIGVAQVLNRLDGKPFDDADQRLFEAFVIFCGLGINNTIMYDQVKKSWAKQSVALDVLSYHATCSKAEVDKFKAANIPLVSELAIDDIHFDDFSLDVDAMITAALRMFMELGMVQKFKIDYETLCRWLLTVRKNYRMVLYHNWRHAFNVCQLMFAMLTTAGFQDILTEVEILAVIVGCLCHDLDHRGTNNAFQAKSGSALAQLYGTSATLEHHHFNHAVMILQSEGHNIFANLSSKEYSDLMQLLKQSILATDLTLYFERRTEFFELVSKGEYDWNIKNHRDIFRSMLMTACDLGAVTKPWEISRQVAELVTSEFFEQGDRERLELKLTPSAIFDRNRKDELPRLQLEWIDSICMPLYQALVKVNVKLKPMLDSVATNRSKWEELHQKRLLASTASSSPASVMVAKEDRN
Chain of Dual specificity calcium/calmodulin-dependent 3',5'-cyclic nucleotide phosphodiesterase 1A (P54750 whole entry): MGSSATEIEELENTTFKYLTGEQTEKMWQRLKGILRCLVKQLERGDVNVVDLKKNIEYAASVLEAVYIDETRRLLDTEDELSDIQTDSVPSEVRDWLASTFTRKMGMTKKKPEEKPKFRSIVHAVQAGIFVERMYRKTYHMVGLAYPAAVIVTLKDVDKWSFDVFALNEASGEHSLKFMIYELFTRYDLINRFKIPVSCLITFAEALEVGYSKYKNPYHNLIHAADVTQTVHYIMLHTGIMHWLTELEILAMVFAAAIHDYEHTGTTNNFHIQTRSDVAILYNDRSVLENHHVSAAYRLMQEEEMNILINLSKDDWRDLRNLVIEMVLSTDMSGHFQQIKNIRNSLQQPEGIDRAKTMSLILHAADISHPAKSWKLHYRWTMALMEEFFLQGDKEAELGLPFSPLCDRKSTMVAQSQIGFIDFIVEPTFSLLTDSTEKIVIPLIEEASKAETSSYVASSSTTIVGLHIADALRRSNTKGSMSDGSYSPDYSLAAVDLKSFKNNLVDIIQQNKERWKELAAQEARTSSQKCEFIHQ
Chain of Cytochrome P450 2C19 (P33261 whole entry): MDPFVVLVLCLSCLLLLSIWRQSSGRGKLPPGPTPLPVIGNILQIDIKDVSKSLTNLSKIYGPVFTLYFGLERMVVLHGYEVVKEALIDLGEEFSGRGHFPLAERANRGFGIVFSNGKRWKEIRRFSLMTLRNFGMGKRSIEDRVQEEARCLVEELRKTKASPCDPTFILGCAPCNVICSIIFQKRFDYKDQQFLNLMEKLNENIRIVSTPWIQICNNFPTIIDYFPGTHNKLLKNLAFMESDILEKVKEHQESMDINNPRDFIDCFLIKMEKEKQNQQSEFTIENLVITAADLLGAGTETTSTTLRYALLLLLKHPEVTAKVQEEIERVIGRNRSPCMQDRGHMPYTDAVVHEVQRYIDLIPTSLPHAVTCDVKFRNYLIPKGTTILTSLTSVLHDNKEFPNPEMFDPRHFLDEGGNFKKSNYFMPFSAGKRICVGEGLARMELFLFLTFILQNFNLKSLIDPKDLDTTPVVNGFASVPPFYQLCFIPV

| Ratio [1] | IC50 [2] | Papp B→A at 2 h, 10 µM [7] | IC50 [8] | half-life [9] | AUClast (Lung) | MRT last at 24 h [10] | AUClast (Plasma) | remaining at 1 h, 1 µM [11] | remaining at 1 h, 1 µM [12] | IC50 [13] | fraction unbound at 5 h, 5 µM [14] | Compound | IC50 [4] | inhibition (Rattus norvegicus [15]) | ED50 (Rattus norvegicus [15]) | also measured |
| --- | --- | --- | --- | --- | --- | --- | --- | --- | --- | --- | --- | --- | --- | --- | --- | --- |
| 5152 | 7.4 µM | 3.18 ×10⁻⁶ cm/s | 0.0278 nM | 4.39 h | 65.27 nmol·h/g | 5.56 h | 10.38 pmol·h/g | 98% | 70.2% | > 30 µM | 0.0021 | CN(C)C(=O)c1cccc(S(=O)(=O)N2CCS[C@H]2C(=O)O[C@@H](Cc2c(Cl)c[n+]([O-])cc2Cl)c2ccc(OC(F)F)c(OCC3CC3)c2)c1 | 5.78 µM | Dose-dependent effect | 0.04 µmol/kg | Activity (Rattus norvegicus [3]): 60%; inhibition (Rattus norvegicus [5]): Active; inhibition in vivo at 0.1 µmol/kg (Rattus norvegicus [6]): 50%; Activity (Cytochrome P450 2C19): 69% |
| 2261 | 25.6 µM | 10.2 ×10⁻⁶ cm/s | 0.0881 nM | 5.18 h | 49.65 nmol·h/g | 4.52 h | 33.27 pmol·h/g | 108% | 71.1% | > 30 µM | 0.0035 | CN(C)C(=O)c1cccc(S(=O)(=O)N2CCC[C@H]2C(=O)O[C@@H](Cc2c(Cl)c[n+]([O-])cc2Cl)c2ccc(OC(F)F)c(OCC3CC3)c2)c1 (relative stereo) | > 30 µM | Dose-dependent effect | 0.1 µmol/kg | Activity [16]: 50%; Drug metabolism [17]: Metabolite_Notdetected |

From ChEMBL document CHEMBL4024768, “Discovery and Optimization of Thiazolidinyl and Pyrrolidinyl Derivatives as Inhaled PDE4 Inhibitors for Respiratory Diseases” (J Med Chem, 2017)
